SENP6 block: blocks the human protease SENP6; 1.8% of 330,000 active; Recombinant SENP6 catalytic domain, aminoluciferin luminescence; AID 2599; Q9GZR1; inhibition, % at 10 µM;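 active = inhibition above about 50% at the single tested dose, limit read from the data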;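 also: plate controls were DMSO wells with enzyme for no effect and DMSO wells lacking enzyme for full effect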
Target sequence (Q9GZR1 628-1112 limits assumed): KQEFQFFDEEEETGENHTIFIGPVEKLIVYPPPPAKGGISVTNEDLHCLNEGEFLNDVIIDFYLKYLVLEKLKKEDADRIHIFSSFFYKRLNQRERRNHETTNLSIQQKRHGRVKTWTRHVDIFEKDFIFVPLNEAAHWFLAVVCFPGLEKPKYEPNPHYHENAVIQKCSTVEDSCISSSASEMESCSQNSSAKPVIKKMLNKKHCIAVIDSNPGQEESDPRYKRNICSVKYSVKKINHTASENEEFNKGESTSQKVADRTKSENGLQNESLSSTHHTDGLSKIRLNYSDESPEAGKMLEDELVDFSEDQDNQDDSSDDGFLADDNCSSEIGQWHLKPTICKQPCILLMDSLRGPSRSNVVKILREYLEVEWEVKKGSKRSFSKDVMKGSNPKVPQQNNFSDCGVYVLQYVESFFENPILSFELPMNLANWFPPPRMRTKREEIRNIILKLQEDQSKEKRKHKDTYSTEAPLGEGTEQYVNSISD
SENP8 block-1: SENP8 protease inhibition; purified SENP8, Z-RLRGG-aminoluciferin cleavage, luminescence; inhibition, % at 10 µM; AID 2540; Q96LD8; 1.2% of 330,000 active; in the data active = inhibition above about 50%
Target sequence (Q96LD8 whole entry, looked up): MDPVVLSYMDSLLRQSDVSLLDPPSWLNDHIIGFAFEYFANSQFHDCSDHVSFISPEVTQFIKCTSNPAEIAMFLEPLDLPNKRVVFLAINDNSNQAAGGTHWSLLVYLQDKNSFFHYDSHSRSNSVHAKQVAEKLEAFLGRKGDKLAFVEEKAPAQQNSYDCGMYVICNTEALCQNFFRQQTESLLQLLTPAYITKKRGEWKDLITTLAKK
SENP1 inh: inhibitors of human SENP1 SUMO protease catalytic domain; inhibition, % at 10 µM; recombinant SENP1 catalytic domain, CyPet-SUMO1-YPet FRET cleavage; 0.21% of 360,000 active; AID 624204; Q9P0U3;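 active = inhibition at least 30% at 10 µM, raw YFP signal under a set limit, fluorescence ratio 0.5 to 1.5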;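 also: 0% = enzyme with DMSO and 100% = no enzyme wells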
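Test system: recombinant human SENP1 catalytic domain, His6-tagged / Medium: pH 8 Tris buffer with EDTA, NaCl, BME, BSA, NP40, catalase / Also added: SUMO1 FRET substrate flanked by Cypet and Ypet, 25 nM / Times: 50 min reaction at room temperature / Signal: FRET, CFP and YFP emission / Control set: no-enzyme low control and enzyme-plus-DMSO high control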
SENP8 block-2: inhibitors of human SENP8 protease | inhibition, % at 20 µM | recombinant SENP8, Nedd8 substrate fluorescence | Q96LD8 | 0.64% of 360,000 active; in the data active = inhibition mostly above about 40%, no sharp cut-off; inactive = mostly below about 27%
SENP7 inh: blocks the human protease SENP7. 1.5% of 330,000 active. AID 434973. Q9BQF6. inhibition, % at 5 µM. recombinant SENP7, Z-RLRGG-aminoluciferin luminescence, 40 min;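 active = inhibition above about 50% at the single test dose, limit read from the data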;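 also: plate controls were DMSO with enzyme for no effect and no enzyme buffer wells for full effect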
SENP8 confirm: confirmation of human SENP8 protease inhibitors; shares compounds with SENP7 inh; Recombinant SENP8, Z-RLRGG-aminoluciferin luminescence, 60 min; inhibition, % at 12.5 µM; 40% of 6,200 active; AID 488912;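 active = mean inhibition across replicates above about 50%, limit read from the data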
SENP6 conf: confirmation of human SENP6 protease inhibitors; inhibition, % at 12.5 µM; recombinant SENP6, Z-RLRGG-aminoluciferin luminescence; 58% of 6,200 active; shares compounds with SENP7 inh
SENP7 conf: confirmation of human SENP7 protease inhibitors. shares compounds with SENP7 inh. recombinant SENP7, Z-RLRGG-aminoluciferin luminescence, 40 min. inhibition, % at 12.5 µM. 69% of 6,200 active. AID 488917
Casp3 SENP sel: inhibits human caspase-3 in SENP selectivity test | shares compounds with SENP7 inh | purified caspase-3, Z-DEVD-aminoluciferin luminescence, 60 min | inhibition, % at 12.5 µM | 60% of 6,200 active | AID 488918;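 active = mean inhibition above about 50%, limit read from the data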;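 also: plate controls were enzyme with DMSO for no effect and wells without caspase-3 for full effect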
Luc interf: counter-screen for SENP inhibitors: luminescence interference. shares compounds with SENP7 inh. Pre-incubated SENP8/Z-RLRGG-aminoluciferin, luciferase luminescence interference. inhibition, % at 12.5 µM. 39% of 6,200 active. AID 488919;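 active = mean inhibition above about 50% when retested at one dose, limit read from the data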;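 also: plate controls were DMSO wells with completed reaction for no effect and substrate without enzyme for full effect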
The depositor's hits bear a star; . = no result shown. A selection: hits, their analogues and other compounds. The true share with any hit is near 2.5%.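 The calls were made as follows, unless noted: active = mean inhibition above about 50% in the one-dose retest (limit read from the data); inactive = the rest.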

SMILES | SENP6 block | SENP8 block-1 | SENP1 inh | SENP8 block-2 | SENP7 inh | SENP8 confirm | SENP6 conf | SENP7 conf | Casp3 SENP sel | Luc interf
CCOC(=O)C1CCCN(C(=O)c2cccc(Cl)c2)CC1 (centres undefined) | . | . | 2 | 31 | . | . | . | . | . | .
CC(C)COc1ccc(C(=O)Nc2sc3c(c2C(=O)O)CC(C)(C)OC3)cc1 | 30 | 28 | 1 | -373 | -1 | . | . | . | . | .
Cc1oc(-c2ccc(Cl)cc2)cc1C(=O)O | 96* | 97* | -3 | 4 | 94* | 99* | 100* | 102* | 92* | 91*
Cc1cc(C(=O)N/N=C/C(Cl)=C/c2ccccc2)c(C)o1 | 49 | 28 | 3 | 21 | 53* | 36 | 36 | 75* | 42 | 40
O=C(O)c1ccc2cc(-c3ccccc3)[nH]c2c1 | 95* | 97* | 4 | -454 | 100* | 7 | 101* | 104* | 48 | 50*
CC1SC(=S)N(c2ccc(N(C)C)cc2)C1=O (centres undefined) | 9 | 4 | 0 | 26 | 17 | . | . | . | . | .
CCCCNc1cc(NC(C)=O)cc2cc(OC)c(OC)cc12 | 51* | 32 | 3 | -272 | -10 | 27 | 55* | 15 | 2 | 1
CC(=Nc1ccc(O)cc1)c1sc2ccccc2c1O | 89* | 75* | -19 | 16 | 79* | 80* | 80* | 96* | 68* | 81*
CCN(CC)c1ccc2nc3ccccc3[n+](CC)c2c1 | 29 | 23 | -3 | 14 | 19 | . | . | . | . | .
O=C(Nc1ccc2c(c1)CCC2)c1cnccn1 | 52* | 35 | 0 | 6 | 47 | 55* | 52* | 83* | 77* | 29
CC(/C=C1\SC(=S)N(NC(=O)c2ccccc2C)C1=O)=C\c1ccccc1 | -19 | -6 | 0 | 27 | -6 | . | . | . | . | .
CCSc1nnc(NC(=O)c2ccco2)s1 | -8 | -7 | 0 | -19 | 0 | . | . | . | . | .
O=C(N/N=C/c1ccc([N+](=O)[O-])cc1)c1cc(C2CC2)[nH]n1 | -3 | 2 | 2 | 8 | -11 | . | . | . | . | .
COc1ccc(/C=C/C(=O)OCC(=O)N2c3ccccc3CC2C)cc1 (centres undefined) | . | . | 0 | 2 | . | . | . | . | . | .
Cc1ccc(-c2nc3ccc([N+](=O)[O-])cc3[nH]2)cc1 | 76* | 66* | 1 | -2 | 73* | 11 | 77* | 96* | 64* | 50
Nc1ccc(-c2cc3ccccc3c(=O)o2)cc1 | 53* | 41 | -25 | -478 | 26 | 44 | 45 | 77* | 55* | 1
Cc1occc1C(=O)Nc1ccc2c(c1)CCC2 | 91* | 86* | -2 | 5 | 93* | 92* | 92* | 99* | 94* | 92*
CC(OC(=O)c1ccco1)C(=O)NCc1ccc2c(c1)OCO2 (centres undefined) | 1 | -3 | 1 | 8 | 8 | . | . | . | . | .
CN(C(=O)OC(C)(C)C)c1ccc(-c2nc3ccccc3s2)cc1 | 100* | 95* | -2 | -488 | 100* | 95* | 97* | 100* | 93* | 46
O=C(Nc1ccncc1)c1ccccc1F | -10 | -5 | 3 | 11 | 8 | . | . | . | . | .
O=C(N=Nc1c(O)[nH]c2ccccc12)c1ccco1 | 60* | 24 | 2 | 20 | 62* | 49 | 46 | 83* | 80* | 33
O=C(COC(=O)/C=C/c1ccccc1Cl)Nc1cccnc1Cl | -11 | 4 | 3 | 13 | 9 | . | . | . | . | .
Cc1nn(-c2ccccc2)c(C)c1/C=N/Nc1nc2ccccc2[nH]1 | 39 | 74* | -7 | -294 | 75* | 84* | 84* | 94* | 74* | 83*
O=C(NCC1CCCO1)/C(=C/c1cn(-c2ccccc2)nc1-c1cccnc1)NC(=O)c1ccccc1 (centres undefined) | -26 | 0 | 0 | 7 | 4 | . | . | . | . | .
Clc1cccc(-c2cccc3nccn23)c1 | . | . | 2 | -485 | . | . | . | . | . | .
SMILES | SENP6 block | SENP8 block-1 | SENP1 inh | SENP8 block-2 | SENP7 inh | SENP8 confirm | SENP6 conf | SENP7 conf | Casp3 SENP sel | Luc interf
Cc1ccc(C(=O)NNc2cc(N3CCCC3)nc(N3CCCC3)n2)cc1 | 82* | 95* | . | . | 42 | 52* | 87* | 50* | -1 | -2
CC(C)Cn1c(=O)[nH]c(=O)c2c(C(F)(F)F)cc(-c3ccccc3)nc21 | -13 | -9 | 0 | -433 | 6 | . | . | . | . | .
O=C(CCCC(=O)c1ccccc1)NCCc1ccccc1 | 5 | 3 | 1 | 27 | 1 | . | . | . | . | .
Cc1cccc(/C(N)=N/OC(=O)c2ccco2)c1 | 92* | 84* | 3 | 19 | 91* | 91* | 92* | 101* | 94* | 86*
COc1cc(NC(=O)c2ccccc2)cc(OC)c1 | 54* | 12 | 1 | 5 | 47 | 18 | 18 | 68* | 65* | 49
O=C(Nc1ccc(OCc2ccccc2)cc1)c1ccccc1 | 29 | 5 | 1 | 13 | 67* | 5 | 8 | 8 | 6 | -5
CCOCCCNC(=O)C1(O)c2ccccc2NC(=O)N1c1ccc(Cl)cc1 (centres undefined) | 4 | 4 | 2 | 6 | 6 | . | . | . | . | .
O=C(Nc1ccccc1)c1ccc(OC(=O)c2ccccc2)cc1 | 54* | 13 | 0 | 5 | 81* | 4 | 8 | 12 | 9 | 0
Cc1cccc(NC(=O)/C(C#N)=C/c2ccc(Cl)cc2)n1 | 5 | -3 | -3 | 7 | -3 | . | . | . | . | .
CN(C)c1cccc(F)c1C(=O)NC(=O)Nc1ccc(Cl)cc1 | . | . | 1 | -73 | . | . | . | . | . | .
COc1cc(OC)cc(-c2cc3ncccc3cn2)c1 | 43 | 29 | 2 | -14 | 53* | 19 | 22 | 68* | 66* | 51*
Cc1cccc(C(=O)Nc2ccc(O)cc2)c1 | 12 | -17 | 0 | 24 | 3 | . | . | . | . | .
